# Data reported in ChEMBL document CHEMBL4765263, “Design, synthesis, biological evaluation of 6-(2-amino-1H-benzo[d]imidazole-6-yl)quinazolin-4(3H)-one derivatives as novel anticancer agents with Aurora kinase inhibition” (Eur J Med Chem, 2020).
# Activity calls are given as the source filed them. The rule behind the calls is not given here.
# Experiments:
# MDA-MB-231 [1] = assay: Cytotoxicity against human MDA-MB-231 cells assessed as reduction in cell viability incubated for 72 hrs by MTT assay; type: functional, cell-based; conditions: MDA-MB-231, 72 h
# Procedure, shortened: (§1)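 MTT viability assay. Cells kept in DMEM with 10% FBS at 37 °C and 5% CO2. Seeded at 5×10^3 cells per well and exposed to a range of compound concentrations from 20 mM DMSO stocks. IC50 is the mean of triplicate measurements.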
# PC-3 = assay: Cytotoxicity against human PC-3 cells assessed as reduction in cell viability incubated for 72 hrs by MTT assay; type: functional, cell-based; conditions: PC-3, 72 h; procedure, shortened: as §1
# SH-SY5Y = assay: Cytotoxicity against human SH-SY5Y cells assessed as reduction in cell viability incubated for 72 hrs by MTT assay; type: functional, cell-based; procedure, shortened: as §1
# [2] = Solubility of compound in water; type: physicochemical; conditions: buffer
# MDA-MB-231 [3] = assay: Induction of apoptosis in human MDA-MB-231 cells assessed as viable cells at 1 uM incubated for 48 hrs by annexin V-FITC and PI staining based flow cytometry analysis (reference value: 90.49 %); type: functional; conditions: read-out: Activity
# MDA-MB-231 [4] = assay: Antiproliferative activity against human MDA-MB-231 cells assessed as reduction in cell growth incubated for 48 hrs; type: functional, cell-based; conditions: dose 0.5-2 µM
# MDA-MB-231 [5] = assay: Cytotoxicity against human MDA-MB-231 cells assessed as cell shrinkage at >1 uM incubated for 48 hrs; type: functional, cell-based; conditions: dose microM >1, time 48.0 hrs
# MDA-MB-231 [6] = assay: Cytotoxicity against human MDA-MB-231 cells assessed as cell blebbing at >1 uM incubated for 48 hrs; type: functional, cell-based; conditions: dose microM >1, time 48.0 hrs
# Aurora kinase A = target: T1, Aurora kinase A (Homo sapiens, UniProt O14965); assay: Inhibition of Aurora A (unknown origin) incubated for 1 hrs by HTRF assay
# T1 sequence (O14965 whole entry): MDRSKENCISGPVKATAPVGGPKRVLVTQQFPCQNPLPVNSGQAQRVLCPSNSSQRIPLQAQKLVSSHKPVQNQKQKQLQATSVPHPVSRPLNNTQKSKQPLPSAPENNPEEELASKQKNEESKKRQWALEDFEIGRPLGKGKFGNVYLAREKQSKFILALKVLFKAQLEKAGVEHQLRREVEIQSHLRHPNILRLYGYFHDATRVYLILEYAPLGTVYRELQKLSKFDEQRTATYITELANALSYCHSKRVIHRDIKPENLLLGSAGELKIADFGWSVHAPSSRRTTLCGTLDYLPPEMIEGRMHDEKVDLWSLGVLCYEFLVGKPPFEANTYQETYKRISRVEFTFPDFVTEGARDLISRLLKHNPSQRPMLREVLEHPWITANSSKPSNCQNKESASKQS
# Aurora kinase B = Aurora kinase B (Homo sapiens, UniProt Q96GD4); assay: Inhibition of Aurora B (unknown origin) incubated for 1 hrs by HTRF assay
# Aurora kinase B, sequence (Q96GD4 whole entry): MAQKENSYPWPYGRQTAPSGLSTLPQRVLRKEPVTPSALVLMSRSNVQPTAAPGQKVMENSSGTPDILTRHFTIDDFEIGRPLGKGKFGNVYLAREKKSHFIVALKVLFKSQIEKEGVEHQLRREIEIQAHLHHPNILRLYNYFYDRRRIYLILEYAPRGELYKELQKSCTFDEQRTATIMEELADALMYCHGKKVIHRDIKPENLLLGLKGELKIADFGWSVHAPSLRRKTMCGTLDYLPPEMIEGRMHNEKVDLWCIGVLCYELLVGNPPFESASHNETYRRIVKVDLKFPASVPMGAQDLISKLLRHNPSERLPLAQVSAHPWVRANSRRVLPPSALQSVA
# [7] = target: T2, Aurora kinase A (Homo sapiens) (UniProt O14965); assay: Inhibition of Aurora A in human MDA-MB-231 cells assessed as reduction in Aurora Thr288 residue phosphorylation incubated for 24 hrs by Western blot analysis; type: cell-based; conditions: dose 1-4 µM
# T2 sequence (whole entry): T1 sequence (O14965 whole entry)
# Procedure, shortened: (§2)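 MDA-MB-231 cells exposed to DMSO or drug at set concentrations for 24 h. Western blot for phospho-Aurora A at Thr288 or phospho-histone H3 at Ser10, with total Aurora A, histone H3 and GAPDH antibodies also used. Bands quantified by densitometry.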
# [8] = target: T2, Aurora kinase A (Homo sapiens); assay: Inhibition of Aurora A in human MDA-MB-231 cells assessed as reduction in Histone H3 phosphorylation incubated for 24 hrs by Western blot analysis; type: cell-based; conditions: dose 1-4 µM; procedure, shortened: as §2
# MDA-MB-231 [9] = assay: Induction of cell cycle arrest in human MDA-MB-231 cells assessed as increase G2/M phase accumulation incubated for 24 hrs by PI staining based flow cytometry analysis; type: functional; conditions: dose 1-4 µM
# MDA-MB-231 [10] = assay: Induction of cell cycle arrest in human MDA-MB-231 cells assessed as G0/G1 phase accumulation at 1 uM incubated for 24 hrs by PI staining based flow cytometry analysis (reference value: 42.84 %); type: functional
# MDA-MB-231 [11] = assay: Induction of cell cycle arrest in human MDA-MB-231 cells assessed as S phase accumulation at 1 uM incubated for 24 hrs by PI staining based flow cytometry analysis (reference value: 38.65 %); type: functional
# MDA-MB-231 [12] = assay: Induction of cell cycle arrest in human MDA-MB-231 cells assessed as G2/M phase accumulation at 1 uM incubated for 24 hrs by PI staining based flow cytometry analysis (reference value: 16.62 %); type: functional
# MDA-MB-231 [13] = assay: Induction of cell cycle arrest in human MDA-MB-231 cells assessed as G0/G1 phase accumulation at 2 uM incubated for 24 hrs by PI staining based flow cytometry analysis (reference value: 42.84 %); type: functional
# MDA-MB-231 [14] = assay: Induction of cell cycle arrest in human MDA-MB-231 cells assessed as S phase accumulation at 2 uM incubated for 24 hrs by PI staining based flow cytometry analysis (reference value: 38.65 %); type: functional
# MDA-MB-231 [15] = assay: Induction of cell cycle arrest in human MDA-MB-231 cells assessed as G2/M phase accumulation at 2 uM incubated for 24 hrs by PI staining based flow cytometry analysis (reference value: 16.62 %); type: functional
# MDA-MB-231 [16] = assay: Induction of cell cycle arrest in human MDA-MB-231 cells assessed as G0/G1 phase accumulation at 4 uM incubated for 24 hrs by PI staining based flow cytometry analysis (reference value: 42.84 %); type: functional
# MDA-MB-231 [17] = assay: Induction of cell cycle arrest in human MDA-MB-231 cells assessed as S phase accumulation at 4 uM incubated for 24 hrs by PI staining based flow cytometry analysis (reference value: 38.65 %); type: functional
# MDA-MB-231 [18] = assay: Induction of apoptosis in human MDA-MB-231 cells assessed as early apoptotic cells at 1 uM incubated for 48 hrs by annexin V-FITC and PI staining based flow cytometry analysis (reference value: 3.90 %); type: functional
# MDA-MB-231 [19] = assay: Induction of apoptosis in human MDA-MB-231 cells assessed as late apoptotic cells at 1 uM incubated for 48 hrs by annexin V-FITC and PI staining based flow cytometry analysis (reference value: 2.52 %); type: functional
# MDA-MB-231 [20] = assay: Induction of apoptosis in human MDA-MB-231 cells assessed as necrotic cells at 1 uM incubated for 48 hrs by annexin V-FITC and PI staining based flow cytometry analysis (reference value: 3.08 %); type: functional
# MDA-MB-231 [21] = assay: Induction of apoptosis in human MDA-MB-231 cells assessed as viable cells at 2 uM incubated for 48 hrs by annexin V-FITC and PI staining based flow cytometry analysis (reference value: 90.49 %); type: functional; conditions: read-out: Activity
# MDA-MB-231 [22] = assay: Induction of apoptosis in human MDA-MB-231 cells assessed as early apoptotic cells at 2 uM incubated for 48 hrs by annexin V-FITC and PI staining based flow cytometry analysis (reference value: 3.90 %); type: functional
# MDA-MB-231 [23] = assay: Induction of apoptosis in human MDA-MB-231 cells assessed as late apoptotic cells at 2 uM incubated for 48 hrs by annexin V-FITC and PI staining based flow cytometry analysis (reference value: 2.52 %); type: functional
# MDA-MB-231 [24] = assay: Induction of apoptosis in human MDA-MB-231 cells assessed as necrotic cells at 2 uM incubated for 48 hrs by annexin V-FITC and PI staining based flow cytometry analysis (reference value: 3.08 %); type: functional
# MDA-MB-231 [25] = assay: Induction of apoptosis in human MDA-MB-231 cells assessed as viable cells at 4 uM incubated for 48 hrs by annexin V-FITC and PI staining based flow cytometry analysis (reference value: 90.49 %); type: functional; conditions: read-out: Activity
# MDA-MB-231 [26] = assay: Induction of apoptosis in human MDA-MB-231 cells assessed as early apoptotic cells at 4 uM incubated for 48 hrs by annexin V-FITC and PI staining based flow cytometry analysis (reference value: 3.90 %); type: functional
# MDA-MB-231 [27] = assay: Induction of apoptosis in human MDA-MB-231 cells assessed as late apoptotic cells at 4 uM incubated for 48 hrs by annexin V-FITC and PI staining based flow cytometry analysis (reference value: 2.52 %); type: functional
# MDA-MB-231 [28] = assay: Induction of apoptosis in human MDA-MB-231 cells assessed as necrotic cells at 4 uM incubated for 48 hrs by annexin V-FITC and PI staining based flow cytometry analysis (reference value: 3.08 %); type: functional
# MDA-MB-231 [29] = assay: Induction of apoptosis in human MDA-MB-231 cells assessed as increase in caspase-9 cleavage at 1 to 4 uM incubated for 48 hrs by Western blot analysis; type: functional, cell-based; conditions: dose 1-4 µM
# Procedure, shortened: (§3)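 MDA-MB-231 cells treated for 48 h at set concentrations. Cleaved PARP, cleaved caspase-3 and cleaved caspase-9 detected by Western blot and quantified by densitometry. Mean ± SEM, n = 3.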
# MDA-MB-231 [30] = assay: Induction of apoptosis in human MDA-MB-231 cells assessed as increase in caspase-3 cleavage at 1 to 4 uM incubated for 48 hrs by Western blot analysis; type: functional, cell-based; conditions: dose 1-4 µM; procedure, shortened: as §3
# MDA-MB-231 [31] = assay: Induction of apoptosis in human MDA-MB-231 cells assessed as increase in PARP cleavage at 1 to 4 uM incubated for 48 hrs by Western blot analysis; type: functional, cell-based; conditions: dose 1-4 µM; procedure, shortened: as §3
# MDA-MB-231 [32] = assay: Induction of apoptosis in human MDA-MB-231 cells; type: functional, cell-based; conditions: dose 1-4 µM
# MDA-MB-231 [33] = assay: Induction of cell cycle arrest in human MDA-MB-231 cells assessed as G2/M phase accumulation at 5 uM incubated for 16 hrs by PI staining based flow cytometry analysis (reference value: 16.62 %)
# [34] = test system: MDA-MB-231 (Homo sapiens); assay: Anticlonogenic activity against human MDA-MB-231 cells assessed as inhibition of colony formation at 0.5 to 2 uM incubated for 72 hrs followed by replacement of medium and measured after 10 days by crystal violet staining based visual analysis; conditions: dose 0.5-2 µM
smiles,measurement,setting,value
O=C(Nc1nc2ccc(-c3ccc4ncn(CCN5CCOCC5)c(=O)c4c3)cc2[nH]1)c1ccccc1,IC50,MDA-MB-231 [1],> 20000 nM
same,IC50,PC-3,> 20000 nM
same,IC50,SH-SY5Y,> 20000 nM
CN(C)C(=O)Nc1nc2ccc(-c3ccc4ncn(CCN5CCOCC5)c(=O)c4c3)cc2[nH]1,IC50,MDA-MB-231 [1],4850 nM
same,IC50,PC-3,6450 nM
same,IC50,SH-SY5Y,3920 nM
same,solubility,[2],Soluble
CCCCn1cnc2ccc(-c3ccc4nc(NC(=O)CC)[nH]c4c3)cc2c1=O,IC50,MDA-MB-231 [1],> 20000 nM
same,IC50,PC-3,> 20000 nM
same,IC50,SH-SY5Y,> 20000 nM
CCC(=O)Nc1nc2ccc(-c3ccc4ncn(CCN5CCOCC5)c(=O)c4c3)cc2[nH]1,viability at 1 µM,MDA-MB-231 [3],89%
same,IC50,MDA-MB-231 [1],380 nM
same,IC50,PC-3,1090 nM
same,IC50,SH-SY5Y,770 nM
same,Activity,MDA-MB-231 [4],Dose-dependent effect
same,Activity,MDA-MB-231 [5],Active
same,Activity,MDA-MB-231 [6],Active
same,IC50,Aurora kinase A,21.9 nM
same,IC50,Aurora kinase B,273 nM
same,inhibition,[7],Dose-dependent effect
same,inhibition,[8],Dose-dependent effect
same,Activity,MDA-MB-231 [9],Dose-dependent effect
same,Activity,MDA-MB-231 [10],36.36%
same,Activity,MDA-MB-231 [11],38.28%
same,Activity,MDA-MB-231 [12],21.84%
same,Activity,MDA-MB-231 [13],28.68%
same,Activity,MDA-MB-231 [14],25.43%
same,Activity,MDA-MB-231 [15],39.38%
same,Activity,MDA-MB-231 [16],5.59%
same,Activity,MDA-MB-231 [17],6.99%
same,Activity,MDA-MB-231 [18],4.27%
same,Activity,MDA-MB-231 [19],2.71%
same,Activity,MDA-MB-231 [20],4.02%
same,viability at 2 µM,MDA-MB-231 [21],68.2%
same,Activity,MDA-MB-231 [22],11.61%
same,Activity,MDA-MB-231 [23],8.25%
same,Activity,MDA-MB-231 [24],11.9%
same,viability at 4 µM,MDA-MB-231 [25],53.4%
same,Activity,MDA-MB-231 [26],15.33%
same,Activity,MDA-MB-231 [27],15.41%
same,Activity,MDA-MB-231 [28],15.91%
same,Activity,MDA-MB-231 [29],Active
same,Activity,MDA-MB-231 [30],Active
same,Activity,MDA-MB-231 [31],Active
same,Activity,MDA-MB-231 [32],Dose-dependent effect
same,Activity,MDA-MB-231 [33],76.19%
same,Activity,[34],Active
CCC(=O)Nc1nc2ccc(-c3ccc4nc(CN5CCOCC5)n(C)c(=O)c4c3)cc2[nH]1,IC50,MDA-MB-231 [1],940 nM
same,IC50,PC-3,1650 nM
same,IC50,SH-SY5Y,1080 nM
